Data as given in paper PMC4071626 (MedChemComm, 2013).

Experiments:
[1] = system: CHK reaction in HCT-116 cells; experiment: Inhibition of [3H]PCho formation from [3H]Cho in whole HCT-116 cells; format: cell-based, human; conditions: HCT-116 cells incubated with [3H]Cho
Outline: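 HCT-116 cells incubated with [3H]Cho plus test compound over a range of concentrations; [3H]PCho formed from [3H]Cho measured to follow dose-dependent change in cellular choline phosphorylation.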

Δ49N CHKA2 = Δ49N CHKA2 (Homo sapiens, UniProt P35790); experiment: Lineweaver-Burk reaction kinetics against Δ49N CHKA2; format: biochemical; conditions: 0.1, 1 or 10 μM inhibitor; choline or ATP varied, the other kept at KM
Outline: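 Δ49N CHKA2 reaction kinetics run without inhibitor or with test compound at 0.1, 1 or 10 μM. Choline varied with ATP fixed at KM, or ATP varied with choline fixed at KM; double-reciprocal (Lineweaver–Burk) plots used to assign inhibition type versus each substrate.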

Chain of Δ49N CHKA2 (P35790 50-457 limits assumed, stated change not applied): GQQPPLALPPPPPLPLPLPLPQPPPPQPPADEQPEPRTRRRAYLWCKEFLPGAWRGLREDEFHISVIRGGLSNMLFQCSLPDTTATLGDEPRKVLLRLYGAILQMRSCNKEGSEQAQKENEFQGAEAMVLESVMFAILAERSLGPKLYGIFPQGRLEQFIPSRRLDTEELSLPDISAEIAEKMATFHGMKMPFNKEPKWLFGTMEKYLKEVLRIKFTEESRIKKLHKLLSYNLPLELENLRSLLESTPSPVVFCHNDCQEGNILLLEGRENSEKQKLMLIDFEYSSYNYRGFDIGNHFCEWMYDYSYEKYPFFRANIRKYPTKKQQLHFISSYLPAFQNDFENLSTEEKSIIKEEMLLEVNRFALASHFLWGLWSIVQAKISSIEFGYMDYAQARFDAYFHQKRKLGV

| SMILES | Concentration above which [3H]PCho formation is inhibited >75% [1] | Type of inhibition (Lineweaver-Burk plots) (Δ49N CHKA2) |
| --- | --- | --- |
| CN(C)c1cc[n+](CCCCCCCCCCCCCC[n+]2ccc(N(C)C)cc2)cc1.[Br-].[Br-] [Compound 13] | > 2.4 ± 1 µM |  |
| CN(C)c1cc[n+](CCCCCCCCCCCCn2cnc3c(N)ncnc32)cc1.[Br-] [Compound 12] |  | mixed type of inhibition |
| CN(C)c1cc[n+](CCCCCCCCCCCC[n+]2ccc(N(C)C)cc2)cc1.[Br-].[Br-] [Compound 8] | above 6.5 ± 4 μM | competitive with choline, but not with ATP |
